Measured values as given in ChEMBL document CHEMBL1154742, “Modular synthesis and in vitro and in vivo antimalarial assessment of C-10 pyrrole mannich base derivatives of artemisinin” (J Med Chem, 2010).

Assays:
[1] = test system: Plasmodium falciparum; test: Antimalarial activity against chloroquine-sensitive Plasmodium falciparum 3D7 assessed as growth inhibition by [3H]hypoxanthine incorporation assay; format: functional, organism-based
Method in brief: (§1)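 Asynchronous P. falciparum culture (65-75% rings, 0.5% parasitemia) at 2.5% final hematocrit, with triplicate 3-fold drug dilutions (10.0 to 0.0041 μg/mL) in RPMI 1640 with 0.5% Albumax II, glucose, L-glutamine and 5 μM hypoxanthine. DMSO was ≤0.01% final. After 24 h at 37 °C in 5% CO2, [3H]hypoxanthine (0.2 μCi/well) was added for a further 24 h. Plates were frozen and harvested, incorporation counted by scintillation, and IC50 obtained by curve fitting.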

[2] = test system: KB; test: Cytotoxicity against human KB cells after 72 hrs by alamar blue assay; format: cell-based
Method in brief: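 KB cells seeded at 4 × 10^4 cells/mL in RPMI 1640 with 10% heat-inactivated fetal calf serum and grown 24 h at 37 °C in 5% CO2. Compound dilution series added in triplicate for 72 h, with podophyllotoxin as positive control. AlamarBlue added for 2-4 h; fluorescence read at ex 530/em 585 nm and IC50 obtained by curve fitting.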

[3] = Therapeutic index, ratio of IC50 for human KB cells to IC50 for Plasmodium falciparum 3D7; format: cell-based; details: KB cells (cytotoxicity) versus Plasmodium falciparum 3D7, read-out: TI
[4] = test system: Plasmodium falciparum; test: Antimalarial activity against chloroquine-sensitive Plasmodium falciparum 3D7 assessed as growth inhibition by [3H]hypoxanthine incorporation assay relative to artemisinin; format: functional
[5] = test system: Plasmodium falciparum; test: Antimalarial activity against chloroquine-resistant Plasmodium falciparum K1 (Thailand) assessed as growth inhibition by [3H]hypoxanthine incorporation assay; format: functional, organism-based; method in brief: as §1
[6] = test system: Plasmodium falciparum; test: Antimalarial activity against chloroquine-resistant Plasmodium falciparum K1 (Thailand) assessed as growth inhibition by [3H]hypoxanthine incorporation assay relative to artemisinin; format: functional
[7] = test system: Plasmodium berghei; test: Antimalarial activity against Plasmodium berghei ANKA infected Swiss CD1 mice (Mus musculus) assessed as reduction of parasitemia at 30 mg/kg, perorally administered after 3 hrs of infection for 3 days measured on day 4 relative to control; format: functional; details: route oral
Method in brief: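 Male Swiss CD-1 mice (20 g) infected iv with 4 × 10^6 P. berghei ANKA-infected red cells on day 0, in groups of five. Compound was given orally in standard suspending vehicle (carboxymethylcellulose, benzyl alcohol, Tween 80, saline), 3 × 30 mg/kg, starting 3 h post-infection, once daily. Parasitemia was counted on Giemsa-stained smears on day 4 and expressed as % inhibition versus the untreated group mean.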

[8] = test system: Plasmodium berghei; test: Antimalarial activity against Plasmodium berghei ANKA infected NMRI mice (Mus musculus) assessed as reduction of parasitemia treated perorally for 3 days measured on day 4; format: functional; details: po
[9] = test system: Plasmodium berghei; test: Antimalarial activity against Plasmodium berghei ANKA infected NMRI mice (Mus musculus) assessed as mean survival time at 10 mg/kg, intraperitoneally 4 consecutive doses for 3 days measured on day 4 by FACS analysis; details: route intraperitoneal
[10] = test system: Plasmodium berghei; test: Antimalarial activity against Plasmodium berghei ANKA infected NMRI mice (Mus musculus) assessed as reduction of parasitemia at 10 mg/kg, intraperitoneally 4 consecutive doses for 3 days measured on day 4 by FACS analysis; details: ip

Structure (SMILES) | IC50 [1] [nM] | IC50 [2] [nM] | selectivity ratio [3] | Ratio IC50 [4] | IC50 [5] [nM] | Ratio IC50 [6] | inhibition in vivo at 30 mg/kg [7] [%] | ED50 [8] [mg/kg] | ED90 [8] [mg/kg] | MSD [9] [days] | inhibition in vivo at 10 mg/kg [10] [%]
C[C@H]1[C@H](c2ccc(CN3CCCCC3)[nH]2)O[C@@H]2O[C@@]3(C)CC[C@H]4[C@H](C)CC[C@@H]1[C@@]24OO3 | 59.4 | 143000 | 2410 | 0.22 | – | – | – | – | – | – | –
CC(C)N1CCN(Cc2ccc([C@@H]3O[C@@H]4O[C@@]5(C)CC[C@H]6[C@H](C)CC[C@@H]([C@H]3C)[C@@]46OO5)n2C)CC1 | 5.1 | – | – | 2.51 | 8.3 | 0.99 | – | – | – | – | –
C[C@H]1[C@H](c2ccc(CN3CCCC3)[nH]2)O[C@@H]2O[C@@]3(C)CC[C@H]4[C@H](C)CC[C@@H]1[C@@]24OO3 | 16.9 | 47000 | 2780 | 0.76 | – | – | – | – | – | – | –
C[C@H]1[C@H](c2ccc(CN3CCCCC3)n2C)O[C@@H]2O[C@@]3(C)CC[C@H]4[C@H](C)CC[C@@H]1[C@@]24OO3 | 6.1 | 39200 | 6430 | 2.1 | – | – | – | – | – | – | –
C[C@H]1[C@H](c2ccc(CN3CCOCC3)[nH]2)O[C@@H]2O[C@@]3(C)CC[C@H]4[C@H](C)CC[C@@H]1[C@@]24OO3 | 2.5 | 56500 | 22600 | 2.84 | 3.2 | 2.56 | 100 | 2.11 | 4.3 | – | –
C[C@H]1[C@H](c2ccc(CN3CCS(=O)(=O)CC3)n2C)O[C@@H]2O[C@@]3(C)CC[C@H]4[C@H](C)CC[C@@H]1[C@@]24OO3 | 2.2 | 68300 | 31100 | 5.82 | 3.57 | 2.3 | – | – | – | – | –
C[C@H]1[C@H](c2ccc(CN3CCN(C)CC3)[nH]2)O[C@@H]2O[C@@]3(C)CC[C@H]4[C@H](C)CC[C@@H]1[C@@]24OO3 | 6.5 | 85200 | 13100 | 1.97 | 5 | 1.64 | 97.7 | – | – | 7 | 98
C[C@H]1[C@H](c2ccc(CN3CCCC3)n2C)O[C@@H]2O[C@@]3(C)CC[C@H]4[C@H](C)CC[C@@H]1[C@@]24OO3 | 3.7 | 42200 | 11400 | 3.46 | – | – | – | – | – | – | –
C[C@H]1[C@H](c2ccc(CN3CCC(N4CCCC4)CC3)n2C)O[C@@H]2O[C@@]3(C)CC[C@H]4[C@H](C)CC[C@@H]1[C@@]24OO3 | 2.5 | – | – | 5.12 | 7.3 | 1.12 | – | – | – | – | –
C[C@H]1[C@H](c2ccc[nH]2)O[C@@H]2O[C@@]3(C)CC[C@H]4[C@H](C)CC[C@@H]1[C@@]24OO3 | 7.4 | 62500 | 8450 | 1.73 | – | – | – | – | – | – | –
C[C@H]1[C@H](c2ccc(CN3CCSCC3)n2C)O[C@@H]2O[C@@]3(C)CC[C@H]4[C@H](C)CC[C@@H]1[C@@]24OO3 | 7.2 | 138000 | 19100 | 1.78 | – | – | – | – | – | – | –
C[C@H]1[C@H](c2ccc(CN3CCOCC3)n2C)O[C@@H]2O[C@@]3(C)CC[C@H]4[C@H](C)CC[C@@H]1[C@@]24OO3 | 3.5 | 86200 | 24600 | 3.66 | 1.9 | 4.32 | 100 | 1.77 | 5.2 | – | –
C[C@H]1[C@H](c2ccc(CN(C)C)n2C)O[C@@H]2O[C@@]3(C)CC[C@H]4[C@H](C)CC[C@@H]1[C@@]24OO3 | 31.6 | – | – | 0.4 | – | – | – | – | – | – | –
CCN(CC)Cc1ccc([C@@H]2O[C@@H]3O[C@@]4(C)CC[C@H]5[C@H](C)CC[C@@H]([C@H]2C)[C@@]35OO4)[nH]1 | 75.8 | – | – | 0.17 | – | – | – | – | – | – | –
C[C@H]1[C@H](c2cccn2C)O[C@@H]2O[C@@]3(C)CC[C@H]4[C@H](C)CC[C@@H]1[C@@]24OO3 | 5.2 | 60300 | 11600 | 2.46 | – | – | – | 4.5 | 8.5 | – | –
CC(C)N1CCN(Cc2ccc([C@@H]3O[C@@H]4O[C@@]5(C)CC[C@H]6[C@H](C)CC[C@@H]([C@H]3C)[C@@]46OO5)[nH]2)CC1 | 8.5 | 45300 | 5330 | 1.51 | 3.5 | 2.34 | 90.5 | – | – | 6 | 90
C[C@H]1[C@H](c2ccc(CN3CCN(C)CC3)n2C)O[C@@H]2O[C@@]3(C)CC[C@H]4[C@H](C)CC[C@@H]1[C@@]24OO3 | 6.5 | 96500 | 14800 | 1.97 | 3.8 | 2.16 | 100 | 1.99 | 5.34 | 9 | 100
C[C@H]1[C@H](c2ccc(CN(C)C)[nH]2)O[C@@H]2O[C@@]3(C)CC[C@H]4[C@H](C)CC[C@@H]1[C@@]24OO3 | 20.5 | 43600 | 2130 | 0.62 | – | – | – | – | – | – | –
CO[C@H]1O[C@@H]2O[C@@]3(C)CC[C@H]4[C@H](C)CC[C@@H]([C@H]1C)[C@@]24OO3 [ARTEMETHER] | 4.2 | – | – | – | – | 2.41 | 100 | – | 10.6 | – | –
C[C@@H]1CC[C@H]2[C@@H](C)C(=O)O[C@@H]3O[C@@]4(C)CC[C@@H]1[C@]32OO4 [ARTEMISININ] | 12.8 | > 354000 | > 27700 | – | 8.2 | – | – | – | – | – | –
C[C@H]1[C@H](OC(=O)CCC(=O)O)O[C@@H]2O[C@@]3(C)CC[C@H]4[C@H](C)CC[C@@H]1[C@@]24OO3 [ARTESUNATE] | – | – | – | – | – | – | 100 | 3.23 | > 10 | 8 | 98
CCN(CC)CCCC(C)Nc1ccnc2cc(Cl)ccc12 (stereo not drawn) [CHLOROQUINE PHOSPHATE] | – | 112000 | – | – | – | – | – | – | – | – | –
